Assay results: ChEMBL document CHEMBL4316593 (Eur J Med Chem, 2019)

Legend:
[1] = test system: U-87 MG; test: Cell cycle arrest in human U87 cells assessed as change in GADD45B gene expression at cytotoxic IC50 measured after 48 hrs […] relative to control; type: functional, U-87MG ATCC
Method in brief: (§1)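 U87 expression profiling. Cells incubated 48hrs at 37°C, 5% CO₂ with the IC₅₀ concentration, alongside a cisplatin and an untreated control, in triplicate. RNA was isolated by one common protocol and profiled. DEGs were called with DESeq2 (q < 0.05, fold change > 1.5) and expressed as fold change versus untreated.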

[2] = test system: U-87 MG; test: Cell cycle arrest in human U87 cells assessed as change in MYC gene expression at cytotoxic IC50 measured after 48 hrs […] relative to control; type: functional, U-87MG ATCC; method in brief: as §1
[3] = test system: U-87 MG; test: Cell cycle arrest in human U87 cells assessed as change in CDK7 gene expression at cytotoxic IC50 measured after 48 hrs […] relative to control; type: functional, U-87MG ATCC; method in brief: as §1
[4] = test system: U-87 MG; test: Cell cycle arrest in human U87 cells assessed as change in E2F2 gene expression at cytotoxic IC50 measured after 48 hrs […] relative to control; type: functional, U-87MG ATCC; method in brief: as §1
[5] = test system: U-87 MG; test: Induction of DNA damage in human U87 cells assessed as change in CDKN1A gene expression at cytotoxic IC50 measured after 48 hrs […] relative to control; type: functional, U-87MG ATCC; method in brief: as §1
[6] = test system: U-87 MG; test: Induction of DNA damage in human U87 cells assessed as change in GADD45A gene expression at cytotoxic IC50 measured after 48 hrs […] relative to control; type: functional, U-87MG ATCC; method in brief: as §1
[7] = test system: U-87 MG; test: Induction of DNA damage in human U87 cells assessed as change in PEA15 gene expression at cytotoxic IC50 measured after 48 hrs […] relative to control; type: functional, U-87MG ATCC; method in brief: as §1
[8] = test system: U-87 MG; test: Induction of DNA damage in human U87 cells assessed as change in PLK2 gene expression at cytotoxic IC50 measured after 48 hrs […] relative to control; type: functional, U-87MG ATCC; method in brief: as §1
[9] = test system: U-87 MG; test: Induction of DNA damage in human U87 cells assessed as change in BRIP1 gene expression at cytotoxic IC50 measured after 48 hrs […] relative to control; type: functional, U-87MG ATCC; method in brief: as §1
[10] = test system: U-87 MG; test: Induction of apoptosis in human U87 cells assessed as change in JUN gene expression at cytotoxic IC50 measured after 48 hrs […] relative to control; type: functional, U-87MG ATCC
Method in brief: (§2)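 U87 cells grown in MEM with 10% FBS at 37°C, 5% CO2. Cells exposed to IC50 of test compound for 48 hrs, alongside untreated and cisplatin controls, each condition in triplicate. RNA isolated and profiled; differential expression called with DESeq2 (q-value < 0.05, fold change > 1.5), fold change versus untreated.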

[11] = test system: U-87 MG; test: Induction of apoptosis in human U87 cells assessed as change in ACTB gene expression at cytotoxic IC50 measured after 48 hrs […] relative to control; type: functional, U-87MG ATCC; method in brief: as §2
[12] = test system: LN-229; test: Induction of apoptosis in human LN229 cells assessed as decrease in caspase-3/7 activation at cytotoxic IC50 measured after 5 hrs by caspase-glo 3/7 luminescence assay relative to control; type: functional; set-up: scale not given: the % may be the effect or the level left
Method in brief: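 Cells grown overnight in 96-well format, then given IC50 for 5 hrs at 37°C, 5% CO2, with negative, positive and blank (medium+DMSO+dye) wells. Equilibrated 30 min at room temperature, Caspase-Glo 3/7 reagent added 1:1 in the dark, luminescence read at 1 hr. Fold change = (test−blank)/(control−blank). Triplicate measurements, at least two independent experiments.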

[13] = Inhibition of RTK/PI3K/AKT/mTOR signaling in human U87 cells assessed as down regulation of MAP2 gene expression at cytotoxic IC50 measured after 48 hrs relative to control; type: cell-based; settings: U-87MG ATCC
Method in brief: (§3)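 Cells were exposed for 48hrs at 37°C in humidified 5% CO₂ to the compound at its previously determined IC₅₀, with Cisplatin at its IC₅₀ and an untreated negative control alongside. Each condition was run in triplicate. RNA was isolated from all samples by the same protocol. Genes were called differentially expressed by DESeq2 at q-value < 0.05 and fold change > 1.5.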

[14] = Inhibition of RTK/PI3K/AKT/mTOR signaling in human U87 cells assessed as down regulation of ATP6V0D1 gene expression at cytotoxic IC50 measured after 48 hrs relative to control; type: cell-based; settings: U-87MG ATCC; method in brief: as §2
[15] = Inhibition of RTK/PI3K/AKT/mTOR signaling in human U87 cells assessed as down regulation of BRMS1 gene expression at cytotoxic IC50 measured after 48 hrs relative to control; type: cell-based; settings: U-87MG ATCC; method in brief: as §2
[16] = Inhibition of RTK/PI3K/AKT/mTOR signaling in human U87 cells assessed as down regulation of ZMAT2 gene expression at cytotoxic IC50 measured after 48 hrs relative to control; type: cell-based; settings: U-87MG ATCC; method in brief: as §3
[17] = Inhibition of RTK/PI3K/AKT/mTOR signaling in human U87 cells assessed as down regulation of DHX30 gene expression at cytotoxic IC50 measured after 48 hrs relative to control; type: cell-based; settings: U-87MG ATCC; method in brief: as §2
[18] = Inhibition of RTK/PI3K/AKT/mTOR signaling in human U87 cells assessed as up regulation of STC2 gene expression at cytotoxic IC50 measured after 48 hrs relative to control; type: cell-based; settings: U-87MG ATCC
[19] = Inhibition of RTK/PI3K/AKT/mTOR signaling in human U87 cells assessed as up regulation of UPK1A-AS1 gene expression at cytotoxic IC50 measured after 48 hrs relative to control; type: cell-based; settings: U-87MG ATCC
[20] = Inhibition of RTK/PI3K/AKT/mTOR signaling in human U87 cells assessed as up regulation of AXL gene expression at cytotoxic IC50 measured after 48 hrs relative to control; type: cell-based; settings: U-87MG ATCC; method in brief: as §3
[21] = Inhibition of RTK/PI3K/AKT/mTOR signaling in human U87 cells assessed as up regulation of SLC45A3 gene expression at cytotoxic IC50 measured after 48 hrs relative to control; type: cell-based; settings: U-87MG ATCC
[22] = Inhibition of RTK/PI3K/AKT/mTOR signaling in human U87 cells assessed as up regulation of USH1 protein network component harmonin gene expression at cytotoxic IC50 measured after 48 hrs relative to control; type: cell-based; settings: U-87MG ATCC
[23] = Inhibition of RTK/PI3K/AKT/mTOR signaling in human U87 cells assessed as up regulation of ras homolog family member Q gene expression at cytotoxic IC50 measured after 48 hrs relative to control; type: cell-based; settings: U-87MG ATCC
[24] = Inhibition of RTK/PI3K/AKT/mTOR signaling in human U87 cells assessed as up regulation of phosphofructokinase, platelet gene expression at cytotoxic IC50 measured after 48 hrs relative to control; type: cell-based
[25] = Inhibition of RTK/PI3K/AKT/mTOR signaling in human U87 cells assessed as up regulation of NCOR2 gene expression at cytotoxic IC50 measured after 48 hrs relative to control; type: cell-based; settings: U-87MG ATCC; method in brief: as §3
[26] = Inhibition of RTK/PI3K/AKT/mTOR signaling in human U87 cells assessed as up regulation of MYC gene expression at cytotoxic IC50 measured after 48 hrs relative to control; type: cell-based; settings: U-87MG ATCC; method in brief: as §3
[27] = Inhibition of RTK/PI3K/AKT/mTOR signaling in human U87 cells assessed as up regulation of TTYH3 gene expression at cytotoxic IC50 measured after 48 hrs relative to control; type: cell-based; settings: U-87MG ATCC
[28] = Inhibition of RTK/PI3K/AKT/mTOR signaling in human U87 cells assessed as up regulation of GGA2 gene expression at cytotoxic IC50 measured after 48 hrs relative to control; type: cell-based; settings: U-87MG ATCC; method in brief: as §3

What does the source list for `CC(=O)C(=NNc1ccccc1C#N)C(C)=O`?
fold change (FC) [1]: -2.899; fold change (FC) [2]: -1.478; fold change (FC) [3]: -1.609; fold change (FC) [4]: 2.384; fold change (FC) [5]: 1.296; fold change (FC) [6]: -0.9679; fold change (FC) [7]: -1.195; fold change (FC) [8]: 1.28; fold change (FC) [9]: 2.317; log2FC [10]: -3.064; log2FC [11]: -1.876; Activity [12]: 36.1%; log2FC [13]: -1.55; log2FC [14]: -1.21; log2FC [15]: -0.813; log2FC [16]: -0.716; log2FC [17]: -0.431; log2FC [18]: 3.02; log2FC [19]: 2.69; log2FC [20]: 1.89; log2FC [21]: 1.61; log2FC [22]: 1.03; log2FC [23]: 0.702; log2FC [24]: 0.662; log2FC [25]: 0.558; log2FC [26]: 0.54; log2FC [27]: 0.524; log2FC [28]: 0.505
